According to ChEMBL document CHEMBL4699498 (J Med Chem, 2020):
Calls of active or inactive are those of the source. The rule behind the calls is not given here.

What was measured:
[1] = Acute toxicity in Balb/c mouse xenografted with SW-620 cells assessed as lethality at 10 mg/kg, po qd administered for 5 days in presence of TMZ; assay type: organism-based; conditions: in vivo, 120 h, time 5 day
Summary of the method: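 In male BALB/c nude mice (5–6 weeks), s.c. SW620 xenografts (6×10^6 cells, right armpit) were grown to about 150 mm³, then randomised, 6 per group. The agent was given once daily for 5 days, orally or i.p., in 5% DMSO/20% PEG400/10% Cremophor EL/65% saline. TMZ 50 mg/kg was given orally once daily for 5 days from day 0, 45 min after the agent. Body weight was measured 2–3 times weekly.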

[2] = Acute toxicity in Balb/c mouse xenografted with Capan1 cells assessed as lethality at 100 mg/kg, po qd administered for 5 days in presence of cisplatin; assay type: organism-based; conditions: in vivo, 120 h, time 5 day
Summary of the method: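 Male BALB/c nude mice (5–6 weeks) carried s.c. Capan-1 xenografts (5×10^6 cells, right armpit) and were randomised at about 150 mm³, 6 per group. The agent was given once daily on days 0–4, by oral gavage or i.p., in DMSO/PEG400/Cremophor EL/saline vehicle. Cisplatin 6 mg/kg in saline was given i.p. on day 2, 45 min after the agent. Body weight was recorded 2–3 times weekly.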

HCC1937 = experiment: Antiproliferation activity against human HCC1937 assessed as cell growth inhibition incubated for 7 days by CCK-8 assay; assay type: functional, cell-based; conditions: time 7.0 day
Summary of the method: (§1)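 Cells were sub-cultured at least twice and seeded for 24 h before dosing. Compounds came from 10 mM DMSO stocks, given as 10 points of 3-fold serial dilution starting at 10-20 μM. Incubation was about 7 days (Capan-1 13 days) at 37 °C, 5% CO2. Read-out was CCK-8 absorbance at 450 nm, as % growth versus DMSO wells (duplicate wells). IC50 was fitted by nonlinear regression; three independent experiments.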

PC-3 = experiment: Antiproliferation activity against human PC-3 assessed as cell growth inhibition incubated for 7 days by CCK-8 assay; assay type: functional, cell-based; conditions: time 7.0 day; summary of the method: as §1
MDA-MB-468 = experiment: Antiproliferation activity against human MDA-MB-468 assessed as cell growth inhibition incubated for 7 days by CCK-8 assay; assay type: functional, cell-based; conditions: time 7.0 day; summary of the method: as §1
CAPAN-1 [3] = experiment: Antiproliferative activity against human CAPAN-1 cells assessed as cell growth inhibition incubated for 13 days by CCK-8 assay; assay type: functional, cell-based; conditions: CAPAN-1, 312 h; summary of the method: as §1
SW-620 [4] = experiment: Potentiation of TMZ induced antitumor activity against SW-620 cells xenografted in Balb/c mouse assessed as tumor growth suppression at 10 mg/kg, po qd administered for 5 days; assay type: functional, organism-based; conditions: time 5.0 day
Summary of the method: (§2)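 Male BALB/c nude mice carried SW620 xenografts (6×10^6 cells s.c.), randomized at ~150 mm³ (6 per group). TMZ 50 mg/kg was given orally once daily on days 0-4, 45 min after the partner drug. Partners were 5 or 10 mg/kg intraperitoneally or 10 mg/kg by oral gavage, daily for 5 days. Vehicle was 5% DMSO/20% PEG400/10% Cremophor EL/65% saline. Tumor volume and body weight were recorded 2-3 times weekly.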

MDA-MB-436 [5] = experiment: Induction of DNA damage in human MDA-MB-436 cells assessed as increase in gammaH2AX foci formation incubated for 24 hrs by Western blot analysis; assay type: functional, cell-based; conditions: dose microM 0.1-10, time 24.0 hrs
Summary of the method: (§3)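 MDA-MB-436 (BRCA1-/-) or Capan-1 (BRCA2-/-) cells were treated 24 h at the indicated concentrations. Lysis was in RIPA buffer with protease inhibitors, and 20-30 μg protein was run on SDS-PAGE. Blots were probed for γH2AX, with β-tubulin as the loading control, and detected by ECL.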

MDA-MB-436 [6] = experiment: Antiproliferative activity against human MDA-MB-436 cells assessed as cell growth inhibition incubated for 7 days by CCK-8 assay; assay type: functional, cell-based; conditions: MDA-MB-436, 168 h; summary of the method: as §1
SW-620 [7] = experiment: Antiproliferation activity against human SW620 assessed as cell growth inhibition incubated for 7 days by CCK-8 assay; assay type: functional, cell-based; conditions: time 7.0 day; summary of the method: as §1
CAPAN-1 [8] = experiment: Antitumor activity against CAPAN-1 cells xenografted in Balb/c mouse assessed as tumor growth inhibition at 100 mg/kg, po qd administered for 21 days; assay type: functional, organism-based; conditions: time 21.0 day
Summary of the method: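 Male BALB/c nude mice (5-6 weeks old) carried subcutaneous Capan-1 xenografts (5×10^6 cells, right armpit). At ~150 mm³ they were randomized (6 per group). Dosing was 100 mg/kg by oral gavage daily for 21 days, or 25 mg/kg intraperitoneally 5 times a week for 3 weeks. Vehicle was 5% DMSO/20% PEG400/10% Cremophor EL/65% saline. Tumor volume was (length/2)×width², measured 2-3 times weekly.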

CAPAN-1 [9] = experiment: Induction of DNA damage in human Capan1 cells assessed as increase in gammaH2AX foci formation incubated for 24 hrs by Western blot analysis; assay type: functional, cell-based; conditions: dose microM 0.1-10, time 24.0 hrs; summary of the method: as §3
LNCaP = experiment: Antiproliferation activity against human LNCAP assessed as cell growth inhibition incubated for 7 days by CCK-8 assay; assay type: functional, cell-based; conditions: time 7.0 day; summary of the method: as §1
CWR22R = experiment: Antiproliferation activity against human 22Rv1 assessed as cell growth inhibition incubated for 7 days by CCK-8 assay; assay type: functional, cell-based; conditions: time 7.0 day; summary of the method: as §1
[10] = Acute toxicity in Balb/c mouse xenografted with SW-620 cells assessed as mean weight loss at 10 mg/kg, po qd administered for 5 days in presence of TMZ measured on day 9 relative to control; assay type: organism-based; conditions: in vivo, 216 h; summary of the method: as §2
MDA-MB-231 = experiment: Antiproliferation activity against human MDA-MB-231 assessed as cell growth inhibition incubated for 7 days by CCK-8 assay; assay type: functional, cell-based; conditions: time 7.0 day; summary of the method: as §1

For `O=C(c1cc(Cc2n[nH]c(=O)c3ccccc23)ccc1F)N1CCN(C(=O)C2CC2)CC1` [OLAPARIB], the Activity [1] was “Non-Toxic”, the Activity [2] was “Non-Toxic” and the Activity (HCC1937) was “Active”. For the same molecule, the Activity (PC-3) was “Active”, the Activity (MDA-MB-468) was “Active” and the IC50 (CAPAN-1 [3]) was 27 nM. For the same molecule, the Activity (SW-620 [4]) was “Active”, the Activity (MDA-MB-436 [5]) was “Active” and the IC50 (MDA-MB-436 [6]) was 18 nM. For the same molecule, the Activity (SW-620 [7]) was “Active”, the Activity (CAPAN-1 [8]) was “Active” and the Activity (CAPAN-1 [9]) was “Active”. The Activity (LNCaP) was “Active”, the Activity (CWR22R) was “Active” and the Activity [10] was 15%. For the same molecule, the Activity (MDA-MB-231) was “Active”.
